In brackets after ≈: the same amount, converted by molar mass. Blank lines part the entries; values can stand above or below the molecule they belong to.
Experiments:
[1] = solubility in rats; format: ADME
Summary of the method: (§1)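 Excess solid removed by filtration. The saturated solution was diluted and drug concentration measured by UV spectrophotometry.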

[2] = Half life was determined after intravenous administration; format: ADME, organism-based; settings: in vivo
[3] = AUC(area under curve) was determined after intravenous administration in rats; format: ADME, organism-based; settings: rat, plasma
[4] = Bioavailability was evaluated in rats; format: ADME, organism-based; settings: rat, in vivo
[5] = species on record: Rattus norvegicus; assay: Pharmacokinetic parameter was evaluated in rats which is represented as Vbeta; format: ADME, organism-based; settings: in vivo
[6] = molecular target: T1, Intercellular adhesion molecule (ICAM-1), Integrin alpha-L/beta-2 (Homo sapiens, UniProt P05107+P20701); assay: Inhibition of JY-8 cell adhesion via leukocyte function associated antigen 1 (LFA-1) to ICAM-1, range (100-110); format: cell-based
[7] = molecular target: T1, Intercellular adhesion molecule (ICAM-1), Integrin alpha-L/beta-2; assay: Inhibition of JY-8 cell adhesion via leukocyte function associated antigen 1 (LFA-1) to ICAM-1, range (120-140); format: cell-based
[8] = molecular target: T1, Intercellular adhesion molecule (ICAM-1), Integrin alpha-L/beta-2; assay: Inhibition of JY-8 cell adhesion via leukocyte function associated antigen 1 (LFA-1) to ICAM-1, range (30-60); format: cell-based
[9] = molecular target: T1, Intercellular adhesion molecule (ICAM-1), Integrin alpha-L/beta-2; assay: Inhibition of JY-8 cell adhesion via leukocyte function associated antigen 1 (LFA-1) to ICAM-1, range (110-140)
[10] = molecular target: T1, Intercellular adhesion molecule (ICAM-1), Integrin alpha-L/beta-2
[11] = molecular target: Integrin alpha-L (Homo sapiens); assay: Binding affinity to leukocyte function associated antigen 1 (LFA-1) I domain by NMR
[12] = molecular target: T1, Intercellular adhesion molecule (ICAM-1), Integrin alpha-L/beta-2; assay: Inhibition of JY-8 cell adhesion via leukocyte function associated antigen 1 (LFA-1) to ICAM-1, range (90-100); format: cell-based
[13] = molecular target: T1, Intercellular adhesion molecule (ICAM-1), Integrin alpha-L/beta-2; assay: Inhibition of JY-8 cell adhesion via leukocyte function associated antigen 1 (LFA-1) to ICAM-1; format: cell-based
[14] = Half life when administered 5 mg/kg orally; range (0.99-1.14); format: ADME, organism-based; design: dose 5 mg/kg; settings: in vivo, po
[15] = Mean Cmax in rats after 5 mg/kg oral dose, range (0.17-0.20); format: ADME, organism-based; design: dose 5 mg/kg, route oral; settings: rat, in vivo
[16] = solubility was determined; format: physicochemical; summary of the method: as §1
[17] = Pharmacokinetic parameter was evaluated which is represented as AUC when administered 5 mg/kg intravenously; range (2.1-2.3); format: ADME, organism-based; design: dose 5 mg/kg, route intravenous; settings: in vivo, iv
[18] = Bioavailability was evaluated after oral administration of 5 mg/kg; range (8.7-15.8); format: ADME, organism-based; settings: eutheria, in vivo
[19] = Half life when administered intravenously; range (0.3-1.79); format: ADME, organism-based; settings: in vivo, iv
[20] = Pharmacokinetic parameter was evaluated which is represented as Vbeta; range (0.9-6); format: ADME
[21] = Pharmacokinetic parameter was evaluated which is represented as AUC when administered 5 mg/Kg orally; range (0.19-0.35); format: ADME; settings: in vivo, po
[22] = Pharmacokinetic parameter was evaluated after oral administration of 5 mg/kg; range (0.2-1); format: ADME, organism-based; design: dose 5 mg/kg, route oral; settings: in vivo
[23] = Half life when administered 5 mg/kg orally; range (4.1-5.5); format: ADME, organism-based; design: dose 5 mg/kg; settings: in vivo, po
[24] = Pharmacokinetic parameter was evaluated after oral administration of 5 mg/kg; range (4-8); format: ADME, organism-based; design: dose 5 mg/kg, route oral; settings: in vivo
[25] = Pharmacokinetic parameter was evaluated which is represented as AUC when administered orally a dose of 5 mg/kg; range (4.2-8.8); format: ADME, organism-based; design: dose 5 mg/kg, route oral; settings: in vivo, po
[26] = molecular target: T1, Intercellular adhesion molecule (ICAM-1), Integrin alpha-L/beta-2; remark: listed apart in the source
[27] = Mean Cmax in rats after 5 mg/kg oral dose, range (0.4-0.8); format: ADME, organism-based; design: dose 5 mg/kg, route oral; settings: rat, in vivo
[28] = molecular target: T1, Intercellular adhesion molecule (ICAM-1), Integrin alpha-L/beta-2; assay: Inhibition of JY-8 cell adhesion via leukocyte function associated antigen 1 (LFA-1) to ICAM-1, range (320-350); format: cell-based
[29] = Dissociation constant was determined; format: physicochemical
[30] = molecular target: T1, Intercellular adhesion molecule (ICAM-1), Integrin alpha-L/beta-2; assay: Inhibition of JY-8 cell adhesion via leukocyte function associated antigen 1 (LFA-1) to ICAM-1, range (370-470); format: cell-based

T1 sequence (P20701 whole entry): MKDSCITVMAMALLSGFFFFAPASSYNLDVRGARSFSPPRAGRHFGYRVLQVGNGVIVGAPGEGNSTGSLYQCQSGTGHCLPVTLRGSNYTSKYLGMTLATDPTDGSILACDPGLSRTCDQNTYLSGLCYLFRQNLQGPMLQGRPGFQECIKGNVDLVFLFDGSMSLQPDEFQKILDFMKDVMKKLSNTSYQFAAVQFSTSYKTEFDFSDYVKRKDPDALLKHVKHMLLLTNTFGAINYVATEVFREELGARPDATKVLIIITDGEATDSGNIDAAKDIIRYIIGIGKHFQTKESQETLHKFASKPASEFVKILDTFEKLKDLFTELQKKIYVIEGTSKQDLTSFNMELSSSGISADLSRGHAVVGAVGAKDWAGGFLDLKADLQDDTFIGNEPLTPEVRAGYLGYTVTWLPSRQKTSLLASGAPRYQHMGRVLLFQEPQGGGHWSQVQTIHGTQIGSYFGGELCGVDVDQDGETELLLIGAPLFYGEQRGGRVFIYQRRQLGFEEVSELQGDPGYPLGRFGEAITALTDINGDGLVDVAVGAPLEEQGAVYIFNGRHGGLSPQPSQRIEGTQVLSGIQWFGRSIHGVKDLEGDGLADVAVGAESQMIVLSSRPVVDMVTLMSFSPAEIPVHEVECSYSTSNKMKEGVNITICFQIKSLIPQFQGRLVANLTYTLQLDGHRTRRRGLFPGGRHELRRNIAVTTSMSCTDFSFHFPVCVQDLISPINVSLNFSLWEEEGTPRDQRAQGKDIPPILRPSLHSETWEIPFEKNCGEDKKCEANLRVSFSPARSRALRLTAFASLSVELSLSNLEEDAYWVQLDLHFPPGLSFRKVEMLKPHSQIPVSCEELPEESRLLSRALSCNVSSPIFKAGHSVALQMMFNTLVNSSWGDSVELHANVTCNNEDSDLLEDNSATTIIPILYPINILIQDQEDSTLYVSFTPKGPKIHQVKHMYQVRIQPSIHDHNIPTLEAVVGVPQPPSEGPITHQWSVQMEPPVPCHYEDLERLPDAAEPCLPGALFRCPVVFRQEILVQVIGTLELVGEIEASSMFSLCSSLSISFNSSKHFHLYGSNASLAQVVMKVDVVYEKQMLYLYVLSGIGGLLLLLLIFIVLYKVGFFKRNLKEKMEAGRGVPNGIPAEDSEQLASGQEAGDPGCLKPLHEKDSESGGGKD
T1 sequence (P05362 whole entry, further chain): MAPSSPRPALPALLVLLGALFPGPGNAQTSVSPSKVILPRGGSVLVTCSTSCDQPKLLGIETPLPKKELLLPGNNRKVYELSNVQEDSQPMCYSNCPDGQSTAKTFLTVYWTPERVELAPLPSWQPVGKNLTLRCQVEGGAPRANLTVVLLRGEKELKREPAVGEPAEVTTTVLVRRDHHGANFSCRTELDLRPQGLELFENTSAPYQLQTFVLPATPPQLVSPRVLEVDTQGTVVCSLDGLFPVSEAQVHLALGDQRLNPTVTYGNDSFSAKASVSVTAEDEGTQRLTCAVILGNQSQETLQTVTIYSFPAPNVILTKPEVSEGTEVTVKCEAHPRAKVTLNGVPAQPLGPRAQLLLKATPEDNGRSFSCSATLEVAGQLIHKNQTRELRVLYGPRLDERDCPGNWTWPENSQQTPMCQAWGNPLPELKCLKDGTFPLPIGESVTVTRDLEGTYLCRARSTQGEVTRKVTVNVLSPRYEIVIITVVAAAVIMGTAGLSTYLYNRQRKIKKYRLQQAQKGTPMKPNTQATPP
T1 sequence (P05107 whole entry): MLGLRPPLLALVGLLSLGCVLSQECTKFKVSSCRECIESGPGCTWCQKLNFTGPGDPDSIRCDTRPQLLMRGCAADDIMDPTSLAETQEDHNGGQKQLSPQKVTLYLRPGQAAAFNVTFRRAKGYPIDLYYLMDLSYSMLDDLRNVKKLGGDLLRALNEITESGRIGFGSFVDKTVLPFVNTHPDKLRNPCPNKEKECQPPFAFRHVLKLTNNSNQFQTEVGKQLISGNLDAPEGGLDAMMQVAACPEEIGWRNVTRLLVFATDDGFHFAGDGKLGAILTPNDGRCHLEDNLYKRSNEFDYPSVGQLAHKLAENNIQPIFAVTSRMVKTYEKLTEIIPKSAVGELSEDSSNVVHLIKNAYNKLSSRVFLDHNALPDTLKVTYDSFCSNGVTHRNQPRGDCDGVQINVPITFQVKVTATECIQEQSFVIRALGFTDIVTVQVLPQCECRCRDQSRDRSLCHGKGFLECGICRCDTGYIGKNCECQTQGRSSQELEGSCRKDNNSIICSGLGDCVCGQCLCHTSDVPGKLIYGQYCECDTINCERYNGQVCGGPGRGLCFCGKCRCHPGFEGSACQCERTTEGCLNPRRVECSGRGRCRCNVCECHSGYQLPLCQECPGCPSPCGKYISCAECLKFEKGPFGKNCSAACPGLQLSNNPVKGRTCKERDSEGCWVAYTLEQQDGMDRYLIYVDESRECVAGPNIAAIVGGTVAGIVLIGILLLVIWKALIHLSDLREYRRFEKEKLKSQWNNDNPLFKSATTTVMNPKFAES

IC50 [6]: 0.1 µM
SMILES: CCn1cc(CN(C)C)c2cccc(Sc3ccc(/C=C/C(=O)N4CCN(C(C)=O)CC4)cc3Cl)c21

IC50 [7]: 0.13 µM
SMILES: CCn1ccc2cccc(Sc3ccc(/C=C/C(=O)N4CCN(C(C)=O)CC4)cc3Cl)c21

IC50 [8]: 0.06 µM
SMILES: COCCn1ccc2cc(Sc3ccc(/C=C/C(=O)N4CCN(C(C)=O)CC4)cc3Cl)ccc21

half-life [14]: 66 min | Cmax [15]: 190 ng/mL | solubility [16]: 4.1 µg/mL (≈ 8.93 µM) | AUC [17]: 2200 ng·h/mL | bioavailability [18]: 12.4% | half-life [19]: 33 min | Vbeta [20]: 3 kg⁻¹ | AUC [21]: 280 ng·h/mL | IC50 [8]: 0.04 µM | Tmax [22]: 30 min
SMILES: CC(=O)N1CCN(C(=O)/C=C/c2ccc(Sc3ccc4c(c3)OCCO4)c(Cl)c2)CC1

IC50 [13]: 1.2 µM
SMILES: CC(=O)N1CCN(C(=O)/C=C/c2ccc(Sc3ccc4c(c3)OCC(C(=O)O)O4)c(Cl)c2)CC1 (stereo unspecified)

IC50 [13]: 0.51 µM
SMILES: CC(=O)N1CCN(C(=O)/C=C/c2ccc(Sc3ccc4c(c3)OCC(C(=O)N(C)C)O4)c(Cl)c2)CC1 (stereo unspecified)

IC50 [13]: 0.02 µM
SMILES: CC(=O)N1CCN(C(=O)/C=C/c2ccc(Sc3ccc4c(ccn4C)c3)c(Cl)c2)CC1

IC50 [13]: 0.02 µM
SMILES: CC(=O)N1CCN(C(=O)/C=C/c2ccc(Sc3ccc4c(c3)OCC(CO)O4)c(Cl)c2)CC1 (stereo unspecified)

IC50 [28]: 0.33 µM
SMILES: CC(=O)N1CCN(C(=O)/C=C/c2ccc(Sc3ccc4c(ccn4CC(=O)O)c3)c(Cl)c2)CC1

IC50 [30]: 0.42 µM
SMILES: CC(=O)N1CCN(C(=O)/C=C/c2ccc(Sc3ccc4[nH]cc(CN(C)C)c4c3)c(Cl)c2)CC1

More lines, now with the values behind:

SMILES: CC(=O)N1CCN(C(=O)/C=C/c2ccc(Sc3ccccc3C(C)C)c([N+](=O)[O-])c2)CC1 [A-286982]
solubility [1]: 0.9 µg/mL (≈ 1.98 µM) | half-life [2]: 24 min | AUC [3]: 1900 ng·h/mL | bioavailability [4]: 0% | Vbeta [5]: 2 kg⁻¹

SMILES: CC(=O)N1CCN(C(=O)/C=C/c2ccc(Sc3ccc4c(c3)OCO4)c(Cl)c2)CC1
IC50 [9]: 0.12 µM

SMILES: CC(=O)N1CCN(C(=O)/C=C/c2ccc(Sc3cc4[nH]c(O)nc4cc3Cl)c(Cl)c2)CC1
IC50 [10]: 0.79 µM

SMILES: c1ccc2nsnc2c1 [BENZO[1,2,5]THIADIAZOLE]
Kd [11]: 8000 µM

SMILES: CCOc1c(Sc2ccc(/C=C/C(=O)N3CCN(C(C)=O)CC3)cc2Cl)ccc2c1OCCO2
IC50 [12]: 0.1 µM

SMILES: CC(=O)N1CCN(C(=O)/C=C/c2ccc(Sc3ccc4cc[nH]c4c3)c(Cl)c2)CC1
IC50 [13]: 0.15 µM

SMILES: Cn1ccc2ccccc21
Kd [11]: 1400 µM

SMILES: CC(=O)N1CCN(C(=O)/C=C/c2ccc(Sc3cccc4ccn(C)c34)c(Cl)c2)CC1
IC50 [13]: 0.07 µM

SMILES: CCOc1c(Sc2ccc(/C=C/C(=O)N3CCN(C(C)=O)CC3)cc2Cl)cc(Cl)c2cccnc12
IC50 [13]: 0.58 µM

SMILES: CC(=O)N1CCN(C(=O)/C=C/c2ccc(Sc3ccc4[nH]ccc4c3)c(Cl)c2)CC1
half-life [23]: 282 min | solubility [16]: 0.8 µg/mL (≈ 1.82 µM) | Tmax [24]: 360 min | AUC [25]: 5800 ng·h/mL | IC50 [26]: 0.02 µM | Cmax [27]: 600 ng/mL

SMILES: c1ccc2c(c1)OCCO2
Kd [11]: 10000 µM

SMILES: Nc1ccc(Sc2ccc3ccccc3c2Cl)c(Cl)c1
IC50 [13]: 2.3 µM | Kd [29]: < 20 µM

Reference: ChEMBL document CHEMBL1134392, “Novel p-arylthio cinnamides as antagonists of leukocyte function-associated antigen-1/intracellular adhesion molecule-1 interaction. 2. Mechanism of inhibition and structure-based improvement of pharmaceutical properties” (J Med Chem, 2001)
